Results published in ChEMBL document CHEMBL1134294, “A prodrug form of a Plasmodium falciparum glutathione reductase inhibitor conjugated with a 4-anilinoquinoline” (J Med Chem, 2001).
Activity calls are given as the source filed them. No cut-off for these calls is given here.

Assays:
[1] = test system: Plasmodium falciparum; assay: Effective dose against chloroquine-resistant Plasmodium falciparum FcB1R; format: functional
Method in brief: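 Asynchronous cultures in human erythrocytes (0.5% parasitemia, 1% hematocrit) received serially diluted drug, DMSO ≤0.1%. After 24 h at 37 °C, 0.5 μCi [3H]hypoxanthine was added and incubation continued another 24 h. Growth inhibition was taken versus drug-free control, ED50 read from the concentration–response curve, and reported as mean of ≥3 independent experiments.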

[2] = Susceptibility of compound to hydrolysis at 37 degrees C for RPMI-10% human serum; format: ADME; details: RPMI with 10% human serum
Method in brief: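 Prodrug (100 μM final, from 1 mM stock in 10% aqueous DMSO) is held in RPMI with 10% human serum at 37 °C and sampled from 0 to 77.5 h. Samples are mixed with EtOH plus internal reference, centrifuged, and the supernatant is analysed by HPLC. Half-life of ester disappearance is the mean of two determinations.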

[3] = Susceptibility of compound to hydrolysis at 37 degrees C at pH 7.4 phosphate buffer; format: ADME
Method in brief: (§1)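 Prodrug (100 μM final, from 1 mM stock in 10% aqueous DMSO) is incubated at 37 °C in pH 7.4 phosphate buffer (150 mM NaCl, 4 mM NaH₂PO₄, 25 mM NaHCO₃) or pH 5.0 acetate (150 mM NaCl, 10 mM NaOAc). Half-life of ester disappearance is found by HPLC as the mean of two determinations.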

[4] = Susceptibility of compound to hydrolysis at 37 degrees C at pH 5.0 acetate medium; format: ADME; method in brief: as §1
[5] = test system: Plasmodium berghei; assay: Parasitaemia (%) on day 4 in Plasmodium berghei infected mice (Mus musculus) at 40 mg/kg intraperitoneal dose; format: functional
Method in brief: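 Female Swiss CD-1 mice (four-week-old, 20–25 g, three per group) are infected ip with about 10⁷ P. berghei ANKA 65 parasitized erythrocytes from a donor. On the day of infection they receive 40 mg/kg orally in 100% DMSO, then daily ip for 4 days. Parasitemia is counted daily. Controls get DMSO only.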

[6] = test system: Mus musculus; assay: Percentage excess MST, when used as the chlorohydrate in mice infected with Plasmodium berghei (i.p., 40 mg/kg); format: functional; details: route intraperitoneal
Method in brief: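 Female Swiss CD-1 mice (four weeks, 20–25 g), three per group, were infected ip with about 10^7 P. berghei ANKA parasitized erythrocytes. Dosing was 40 mg/kg in 100% DMSO, given orally at infection, then ip over the following 4 days. Parasitemia was counted daily. Activity was scored as percentage excess mean survival time over DMSO-treated infected controls.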

[7] = biological target: T1, Glutathione reductase, mitochondrial (Homo sapiens) (UniProt P00390); assay: Competitive inhibition of human Glutathione Reductase
T1 sequence (whole entry): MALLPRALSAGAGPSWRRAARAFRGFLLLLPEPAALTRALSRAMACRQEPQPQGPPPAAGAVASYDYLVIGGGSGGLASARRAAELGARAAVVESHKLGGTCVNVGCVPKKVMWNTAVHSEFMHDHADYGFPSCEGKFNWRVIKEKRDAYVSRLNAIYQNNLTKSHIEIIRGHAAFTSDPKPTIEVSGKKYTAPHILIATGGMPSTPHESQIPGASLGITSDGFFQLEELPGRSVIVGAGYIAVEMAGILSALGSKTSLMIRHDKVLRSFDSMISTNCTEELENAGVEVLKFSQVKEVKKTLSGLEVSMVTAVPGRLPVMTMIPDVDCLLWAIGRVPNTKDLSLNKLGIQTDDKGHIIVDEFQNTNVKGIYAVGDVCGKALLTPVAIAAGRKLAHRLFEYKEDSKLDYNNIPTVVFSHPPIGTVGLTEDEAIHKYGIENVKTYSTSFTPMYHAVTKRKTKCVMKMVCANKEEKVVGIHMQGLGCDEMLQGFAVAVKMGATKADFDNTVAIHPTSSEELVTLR

[8] = biological target: Glutathione reductase (Plasmodium falciparum 3D7) (UniProt O15770); assay: Competitive inhibition of Plasmodium falciparum Glutathione Reductase; details: Plasmodium falciparum FcB1
[9] = biological target: Glutathione reductase (Plasmodium falciparum 3D7, UniProt O15770); assay: In vitro inhibition of Plasmodium falciparum Glutathione Reductase; set-up: species or system FcB1
Method in brief: (§2)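 Recombinant purified GR (about 5 mU/ml) with 100 μM NADPH in 47 mM potassium phosphate, 200 mM KCl, 1 mM EDTA, pH 6.9, at 25 °C. Enzyme, NADPH and inhibitor are premixed and the reaction is started with 100 μM GSSG. NADPH loss is read at 340 nm. IC50 is taken from increasing inhibitor concentrations in 1% final DMSO, run in duplicate.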

[10] = biological target: T2, Glutathione reductase, mitochondrial (Homo sapiens, UniProt P00390); assay: In vitro inhibition of human Glutathione Reductase; method in brief: as §2
T2 sequence (P00390 whole entry): T1 sequence (whole entry)

[11] = biological target: Glutathione reductase (Plasmodium falciparum 3D7) (UniProt O15770); assay: In vitro inhibition of Plasmodium falciparum Glutathione Reductase; Not active; details: Plasmodium falciparum FcB1; method in brief: as §2
[12] = biological target: T1, Glutathione reductase, mitochondrial (Homo sapiens); assay: In vitro inhibition of human Glutathione Reductase; Not active; method in brief: as §2
[13] = read-out: ED50 (the source's name)

Glutathione reductase (Plasmodium falciparum 3D7), sequence (O15770 whole entry): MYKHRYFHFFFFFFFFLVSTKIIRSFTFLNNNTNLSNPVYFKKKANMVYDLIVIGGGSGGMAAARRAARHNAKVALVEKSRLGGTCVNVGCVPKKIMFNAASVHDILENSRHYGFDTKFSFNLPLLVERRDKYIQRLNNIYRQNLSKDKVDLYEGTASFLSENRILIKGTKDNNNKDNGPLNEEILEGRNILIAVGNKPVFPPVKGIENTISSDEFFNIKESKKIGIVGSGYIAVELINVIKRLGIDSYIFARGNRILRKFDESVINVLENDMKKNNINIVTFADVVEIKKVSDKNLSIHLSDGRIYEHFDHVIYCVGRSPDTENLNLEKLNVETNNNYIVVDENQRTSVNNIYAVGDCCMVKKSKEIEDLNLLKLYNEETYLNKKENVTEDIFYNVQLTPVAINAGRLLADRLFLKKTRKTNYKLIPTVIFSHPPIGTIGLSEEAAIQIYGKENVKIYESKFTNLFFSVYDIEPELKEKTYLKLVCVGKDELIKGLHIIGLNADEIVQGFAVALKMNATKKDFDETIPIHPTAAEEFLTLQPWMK
Glutathione reductase, sequence (O15770 whole entry): as above

Compound `CC1=C(CCC(=O)OCc2cc(NC(=O)CN3CCCCC3)cc(Nc3ccnc4cc(Cl)ccc34)c2)C(=O)c2ccccc2C1=O` has an EC50 [1, 13] of 144000 nM.
`CCN(CCCC(C)Nc1ccnc2cc(Cl)ccc12)CCOC(=O)CCCCCC1=C(C)C(=O)c2ccccc2C1=O` (centres undefined) gave a half-life [2] greater than 80 h, an EC50 [1, 13] of 107 nM and a half-life [3] greater than 80 h. It also gave a half-life [4] greater than 80 h.
Compound `CC1=C(CCCCCC(=O)OCc2cc(NC(=O)CN3CCCCC3)cc(Nc3ccnc4cc(Cl)ccc34)c2)C(=O)c2c(O)cccc2C1=O` has an EC50 ([1]; read-out: ED50) of 56 nM.
`CC1=C(CCCCC(=O)OCc2cc(NC(=O)CN3CCCCC3)cc(Nc3ccnc4cc(Cl)ccc34)c2)C(=O)c2c(O)cccc2C1=O` gave a Parasitaemia [5] of 9%, a half-life [2] greater than 80 h and an EC50 ([1]; read-out: ED50) of 28.7 nM. The “Excess MST” value [6] was 39%, the half-life [3] was greater than 80 h and the half-life [4] was greater than 80 h.
Compound `O=C(CN1CCCCC1)Nc1cc(COC(=O)CCCCCc2ccccc2)cc(Nc2ccnc3cc(Cl)ccc23)c1` has an EC50 ([1]; read-out: ED50) of 368 nM.
Compound `CC1=C(CCCCC(=O)OCc2cc(NC(=O)CN3CCCCC3)cc(Nc3ccnc4cc(Cl)ccc34)c2)C(=O)c2ccccc2C1=O` has an EC50 [1, 13] of 47000 nM.
`CC1=C(CCCCCC(=O)O)C(=O)c2c(O)cccc2C1=O` showed a Ki.c [7] of 750 nM, an EC50 [1, 13] of 8200 nM and a Ki.c [8] of 2300 nM. It also gave an IC50 [9] of 1300 nM and an IC50 [10] of 750 nM.
With `CC1=C(CCCCCC(=O)OCOC(=O)C(C)(C)C)C(=O)c2ccccc2C1=O` the EC50 [1, 13] was 24100 nM, the NA [11] was “inactive” and the NA [12] was “inactive”. It also gave a half-life [3] of 2 h and a half-life [4] of 1 h.
